Reference: ChEMBL document CHEMBL4396943, “The tetrahydroxanthone-dimer phomoxanthone A is a strong inducer of apoptosis in cisplatin-resistant solid cancer cells” (Bioorg Med Chem, 2019)
Active and inactive are the calls of the source. No cut-off for these calls is given here.

What was measured:
MDA-MB-231 [1] = assay: Antiproliferative activity against human MDA-MB-231 cells assessed as reduction in cell viability incubated for 72 hrs by MTT assay; type: functional, cell-based; details: MDA-MB-231, 72 h
Outline: (§1)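 Cells seeded overnight in 96-well plates, then exposed to increasing concentrations (compound dissolved in DMSO, diluted in medium) for the stated time. MTT (5 mg/ml in PBS) added for 15 min, formazan dissolved in DMSO, absorbance read at 544 nm minus 690 nm background. IC50 = concentration giving 50% signal decrease. At least three independent experiments in triplicate.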

J82 [2] = assay: Induction of apoptosis in human J82 cells assessed as depolarization of mitochondrial membrane potential incubated for 2 hrs by TMRE staining based flow cytometry; type: functional, cell-based
Outline: (§2)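 Cells seeded overnight; complete medium swapped for FBS-free medium just before treatment to avoid TMRE ester cleavage. Exposure to PXA for 1 h, 2 h or 24 h. TMRE staining 20 min, cells collected by trypsinisation, ΔΨm read by flow cytometry. Medium served as negative control, 20 µM CCCP as positive control. Mean ± SEM reported.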

A2780 [3] = assay: Antiproliferative activity against human A2780 cells assessed as reduction in cell viability incubated for 48 hrs by MTT assay; type: functional, cell-based; details: A2780, 48 h; outline: as §1
A2780cisR [4] = assay: Reduction of H2O2-induced ROS generation in human A2780cisR cells at 316 nM incubated for 18 hrs by H2DCFDA staining based flow cytometry; type: functional, cell-based
Outline: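 Cells plated overnight in growth medium (approx. 150,000 cells/well), exposed to compound for 18 h. Then washed with PBS and moved to phenol red-free RPMI-1640 without FBS or antibiotics. Loaded with 10 µM H2DCF-DA, 30 min, 37 °C, dark. One aliquot then given 250 µM H2O2 for 1 h at 37 °C in the dark. DCF fluorescence read by flow cytometry; three independent experiments.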

J82 [5] = assay: Antiproliferative activity against human cisplatin resistant J82 cells assessed as reduction in cell viability incubated for 72 hrs by MTT assay; type: functional, cell-based; details: J82, 72 h; outline: as §1
J82 [6] = assay: Induction of apoptosis in human J82 cells assessed as accumulation in subG1 phase at 5 uM incubated for 24 hrs by propidium iodide staining based flow cytometry relative to control; type: functional
Outline: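 About 100,000 cells/well plated; after one day, treated 24 h. Cells lysed in hypotonic buffer (0.1% sodium citrate, 0.1% Triton X-100, 100 µg/ml propidium iodide) and kept overnight at 4 °C in the dark. Sub-G1 fraction measured by flow cytometry. Medium as control, cisplatin as positive control.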

J82 [7] = assay: Cell cycle arrest in human J82 cells assessed as accumulation at G1 phase at 10 uM incubated for 24 hrs by propidium iodide staining based flow cytometry (reference value: 69.6%); type: functional
Outline: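 After 24 h exposure, cells washed in ice-cold PBS. About 2 million cells fixed in cold 70% ethanol at −20 °C for at least 24 h. Stained with 0.1% Triton X-100, 200 µg/ml RNase A and 20 µg/ml propidium iodide in PBS, 15 min at 37 °C in the dark. DNA content read by flow cytometry with doublet discrimination. Medium as untreated control, paclitaxel as G2/M control. Three independent experiments.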

A2780 [8] = assay: Induction of apoptosis in human A2780 cells assessed as depolarization of mitochondrial membrane potential at 1 uM incubated for 1 hr by TMRE staining based flow cytometry; type: functional
Outline: (§3)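 Cells seeded overnight; medium switched to FBS-free just before treatment to avoid TMRE ester cleavage. Exposure 1 h, 2 h or 24 h, then TMRE staining for 20 min. Cells trypsinized, centrifuged at 4 °C and read by flow cytometry. Medium as negative control, 20 µM CCCP as positive control. […]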

A2780cisR [9] = assay: Effect on ROS generation in human A2780cisR cells at 316 nM incubated for 18 hrs by H2DCFDA staining based flow cytometry; type: functional, cell-based
Outline: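 Cells plated in 24-well plates (about 150,000/well) overnight, then exposed 18 h. Washed and moved to phenol red-free, serum-free RPMI-1640, then loaded with 10 µM H2DCF-DA for 30 min at 37 °C in the dark. One aliquot read directly, the other after 250 µM H2O2 for 1 h at 37 °C. DCF fluorescence read by flow cytometry. Three independent experiments.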

J82 [10] = assay: Induction of apoptosis in cisplatin resistant human J82 cells assessed as depolarization of mitochondrial membrane potential incubated for 2 hrs by TMRE staining based flow cytometry; type: functional, cell-based; outline: as §3
A2780 [11] = assay: Induction of apoptosis in human A2780 cells assessed as increase in caspase 3 cleavage at 5 uM incubated for 24 hrs by proteome profiler analysis; type: functional, cell-based
Outline: (§4)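 A2780 and A2780CisR cells treated 24 h with 5 µM PXA; apoptosis-related proteins profiled with a human apoptosis antibody array following kit instructions.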

A2780cisR [12] = assay: Ratio of IC50 for antiproliferative activity in human A2780cisR cells assessed as reduction in cell viability incubated for 24 hrs by MTT assay to IC50 for antiproliferative activity in human A2780cisR cells assessed as reduction in cell viability incubated for 72 hrs by MTT assay; type: functional
Outline: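 MTT assay as for the viability IC50s (overnight seeding, MTT 15 min, DMSO solubilisation, 544/690 nm), with PXA incubation for 24 h versus 72 h. IC50 is the concentration giving a 50% signal decrease. At least three independent experiments.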

KYSE-510 = assay: Antiproliferative activity against human KYSE-510 cells assessed as reduction in cell viability incubated for 72 hrs by MTT assay; type: functional, cell-based; details: KYSE-510, 72 h; outline: as §1
A2780 [13] = assay: Induction of apoptosis in human A2780 cells assessed as accumulation in subG1 phase incubated for 24 hrs by propidium iodide staining based flow cytometry; type: functional, cell-based
Outline: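 Cells plated in 24-well plates (about 100,000/well) for one day, then treated 24 h. Where used, caspase inhibitor Q-VD-OPh (20 µM) was added 1 h before. Cells lysed in hypotonic buffer (0.1% sodium citrate, 0.1% Triton X-100, 100 µg/ml propidium iodide) overnight at 4 °C in the dark. Sub-G1 fraction read by flow cytometry. Medium control, cisplatin positive control.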

A2780cisR [14] = assay: Induction of apoptosis in human A2780cisR cells assessed as depolarization of mitochondrial membrane potential at 1 uM incubated for 1 hr by TMRE staining based flow cytometry; type: functional; outline: as §2
MDA-MB-231 [15] = assay: Antiproliferative activity against cisplatin-resistant human MDA-MB-231 cells assessed as reduction in cell viability incubated for 72 hrs by MTT assay; type: functional, cell-based; details: MDA-MB-231, 72 h; outline: as §1
MDA-MB-231 [16] = assay: Potency index, ratio of cisplatin IC50 to compound IC50 for antiproliferative activity in cisplatin-resistant human MDA-MB-231 cells assessed as reduction in cell viability incubated for 72 hrs by MTT assay; type: functional
Outline: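 Cells seeded in 96-well plates overnight, exposed 72 h to increasing concentrations. MTT (5 mg/ml) added for 15 min, formazan dissolved in DMSO, absorbance read at 544 nm with 690 nm background subtracted. IC50 is the concentration reducing signal by 50%. Three independent experiments in triplicate. CisR sublines made by weekly intermittent cisplatin exposure for 24–30 weeks.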

A2780cisR [17] = assay: Induction of apoptosis in human A2780cisR cells assessed as decrease in claspin expression at 5 uM incubated for 24 hrs by proteome profiler analysis; type: functional, cell-based; outline: as §4

In the case of CC(=O)OC[C@]12Oc3c(-c4ccc(O)c5c4O[C@@]4(COC(C)=O)C(=C(O)C[C@@H](C)[C@H]4OC(C)=O)C5=O)ccc(O)c3C(=O)C1=C(O)C[C@@H](C)[C@H]2OC(C)=O [PHOMOXANTHONE A], the IC50 (MDA-MB-231 [1]) is reported as 3.7 µM, the Activity (J82 [2]) is reported as “Dose-dependent effect” and the IC50 (J82 [2]; J82, 2 h) is reported as 3.34 µM. For the same compound, the IC50 (A2780 [3]; read-out: IC50) was 1.18 µM, the IC50 (A2780 [3]; read-out: pIC50 (converted)) was 1.17 µM and the inhibition (A2780cisR [4]) was “inactive”. It also gave an IC50 (J82 [5]) of 2.04 µM, an Activity (J82 [6]) of 53% and an Activity (J82 [7]) of 70.9%. The Activity (A2780 [8]) was 73%, the Activity (A2780cisR [9]) was “inactive” and the Activity (J82 [10]) was “Dose-dependent effect”. For the same compound, the IC50 (J82 [10]; J82, 2 h) was 2.75 µM, the Activity (A2780 [11]) was “Active” and the “Ratio IC50” value (A2780cisR [12]) was 1.4. The IC50 (KYSE-510) was 0.76 µM, the Activity (A2780 [13]) was “Dose-dependent effect” and the Activity (A2780cisR [14]) was 73%. The IC50 (MDA-MB-231 [15]) was 4.37 µM, the “Ratio IC50” value (MDA-MB-231 [16]) was 2 - 10 and the Activity (A2780cisR [17]) was “Active”.
